Here are results for two compounds from publication PMC4449736 (Science translational medicine, 2015).

Data set [1] deals with single-cycle recombinant viruses with the integrase-coding regions of FG95 mutants. The experiment in a line: Susceptibility of single-cycle SIV recombinant viruses to GSK744 in TZM-bl cells. It is filed as cell-based. As to conditions: Table S2.
The conditions of data set [2]: human studies, data limited; cited from earlier work.
The conditions of data set [3]: oral GSK744, humans; cited from earlier work.
The format of data set [4] is in vivo, rhesus macaques (Macaca mulatta).
Data set [5] in a line: Plasma PK of GSK744 in Depo-Provera-treated female rhesus macaques. In kind it is in vivo. An outline of the steps: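 Female Indian rhesus macaques received 30 mg Depo-Provera IM on weeks -3 and 2 and monthly IM injections of long-acting test compound (8 treated, 4 controls), with three intravaginal SHIV162P3 challenges. Plasma drug levels were followed per animal and expressed as multiples of PAIC90. Plasma SHIV RNA was tracked weekly for 24 weeks by real-time RT-PCR (sensitivity 40 copies/mL) to time first vRNA detection.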

Another data set concerns UGT1A1, UGT1A9. The note with it: hepatic glucuronidation pathway; cited from earlier work.
Data set [6] deals with simian-human immunodeficiency virus (SHIV). As to conditions: cited from earlier work.
A further data set relates to HIV. As to conditions: TDF alone, injection drug users; cited from earlier work.

As usually defined, the Kp is the ratio of the level in a tissue or fluid to that in plasma or blood.

The structures appear in SMILES notation. Where a name gives a salt, the structure may show the parent alone.

Take `C[C@H]1CO[C@@H]2Cn3cc(C(=O)NCc4ccc(F)cc4F)c(=O)c(O)c3C(=O)N12` [GSK744]: in data set [1] (integrase E198G mutation (FG95, week 20)), the “viral susceptibility to GSK744” value is recorded as “did not decrease viral susceptibility”. In data set [1] (integrase P142S, I210V mutations (FG95, week 11)), the “susceptibility to GSK744 in vitro” value was “did not decrease susceptibility”. Further, the “relative mucosal tissue penetration” value in data set [2] is recorded as “penetrates cervical tissue slightly more efficiently than rectal tissue”. Further, the “apparent terminal half-life (t1/2)” value in data set [3] was “approximately 40 hours”. For the same compound, the “mean cervical T:P ratio” value in data set [4] (Depo-Provera-treated female macaques, 50 mg/kg GSK744 LA) was 0.09 (range: below detection to 0.20). In addition, the “GSK744 concentrations lower on average in cervical tissues than rectal tissues” value in data set [4] (Depo-Provera-treated female macaques, 50 mg/kg GSK744 LA monthly) worked out at 5 fold. Further, the “mean T:P ratio in unwashed rectal tissues” value in data set [4] (Depo-Provera-treated female macaques, 50 mg/kg GSK744 LA, no saline rinse) is recorded as 0.37 (range: 0.15 to 1.13). Further, the Kp in data set [4] (female, Indian, rhesus monkey, cervical tissue / plasma, intramuscular, 50 mg/kg) was roughly 0.1. The entries for the “plasma GSK744 concentration at first vRNA detection relative to PAIC90” value in data set [5] (macaque FG95) and in data set [5] (macaque FM26) were less than 1 x PAIC90 and “≈ 2.2 x PAIC90”, respectively. For the same compound, the “plasma GSK744 concentration at the time of challenges relative to PAIC90” value in data set [5] (macaque FG95, three challenges) is 13.3–18.4 x PAIC90; in data set [5] (macaque FM26, three challenges) it was 12.4–18.1 X PAIC90. In the data set with UGT1A1, UGT1A9, the metabolizing enzymes entry was “primarily by UGT1A1, with some involvement from UGT1A9”. The protection in data set [6] (GSK744 plasma concentrations >3x PAIC90) is on record as 100%. The efficacy in data set [6] (GSK744 plasma concentrations ≥1x PAIC90) is reported as 97%.
For `CC(C)OC(=O)OCOP(=O)(CO[C@H](C)Cn1cnc2c(N)ncnc21)OCOC(=O)OC(C)C` [TDF, tenofovir disoproxil fumarate], in the data set with HIV, the “reduced HIV infection” value is 49%.
